Data: PubChem BioAssay
The source made the active and inactive calls.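 How the source made its calls, unless noted: active means inhibition above 20% together with a positive visual image hit; inconclusive means visual image hit but inhibition not above 20%; inactive means no visual image hit.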

Key:
[1] = inhibitors of TNFa-induced NFkB p65 translocation, primary screen, imaging, HUVEC, MLSMR starter and 10KST1 sets (AID 438); settings: HUVEC TNFa-induced p65 nuclear translocation; cell count: measured here: nuclei count (cytotoxicity indicator), at 2.08 µM; inhibition: at 2 µM, stronger effect = higher value, 0% TNFa-plus-vehicle, 100% no-TNFa wells;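 further: compound added about 3h40 before a 20 min TNFalpha stimulation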;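 on inhibition: signal is the nuclear over cytoplasmic p65 intensity ratio per well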
[2] = inhibitors of mutant huntingtin aggregation, primary screen, imaging, exon1htt(103Q)mCFP cells, high-content imaging (AID 483;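 active means visual image review flags a hit and inhibition of aggregation exceeds 20%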;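 further: compound exposure lasted 3 days before fixation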;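 on nuclei count: percent of the per-plate median nuclei count of sample wells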); settings: exon1htt(103Q)mCFP cell line, aggregate imaging, at 2 µM; inhibition of aggregation: stronger effect = higher value; nuclei count: measured here: cell count, toxicity
[3] = inhibitors of E-selectin induction by TNFa, primary screen, imaging, HUVEC, immunofluorescence, MLSMR starter and 10KST1 sets (AID 487;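 active means visually confirmed hit in the image check and inhibition above 20%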;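 on inhibition: signal is fraction of cell area covered by stained E-selectin grains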;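 on nuclei count: 100% = median nuclei count of all wells on the same plate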); settings: HUVEC TNFalpha-induced E-selectin immunofluorescence imaging, at 2 µM; inhibition: stronger effect = higher value; nuclei count: measured here: cell number, toxicity
[4] = target: Voltage-gated potassium channel subunit beta-2 (Rattus norvegicus) (UniProt P62483); assay: KvBeta enzyme negative modulators, primary screen, biochemical, NADPH fluorescence (AID 622;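 active means fluorescence slope higher than the sample average by over 3 SD, cut at about -0.22 in these data, passing the limit was not always enough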;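 further: slope of raw intensity against log time taken from 70 to 1610 s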); settings: recombinant KvBeta, 4-cyanobenzaldehyde reduction, at 10 µM, stronger effect = higher value
Chain of Voltage-gated potassium channel subunit beta-2 (Rattus norvegicus) (P62483 whole entry, looked up): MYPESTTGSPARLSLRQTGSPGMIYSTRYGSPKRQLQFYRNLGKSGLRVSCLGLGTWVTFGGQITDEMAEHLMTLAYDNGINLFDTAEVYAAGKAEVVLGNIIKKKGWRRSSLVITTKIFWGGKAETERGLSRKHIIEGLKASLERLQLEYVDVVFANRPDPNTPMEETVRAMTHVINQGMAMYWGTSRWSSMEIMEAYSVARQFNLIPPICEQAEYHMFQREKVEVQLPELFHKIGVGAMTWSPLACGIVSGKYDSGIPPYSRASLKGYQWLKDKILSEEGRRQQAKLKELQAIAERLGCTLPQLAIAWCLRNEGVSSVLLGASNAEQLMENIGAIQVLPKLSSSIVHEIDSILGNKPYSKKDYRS

[5] = target: Voltage-gated potassium channel subunit beta-2 (Rattus norvegicus) (UniProt P62483); assay: KvBeta positive modulators, primary screen, biochemical, NADPH fluorescence (AID 623;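 active means NADPH fluorescence slope more negative than the mean of all samples by about 3 SD, 99.7% confidence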;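 further: fluorescence intensity change per second fitted from 20 to 320 s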); settings: Recombinant KvBeta, NADPH fluorescence decrease slope, 10 min; at 10 µM; stronger effect = lower value
[6] = target: Muscarinic acetylcholine receptor M4 (Homo sapiens) (UniProt P08173); assay: compounds altering M4/GIRK thallium flux, either direction, primary screen, M4 allosteric agonist project, cell-based, HEK293 M4/GIRK, BTC-AM (AID 625;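 active means fluorescence slope after compound addition differing from the mean of all tested samples at 99.7% confidence, mostly higher but some lower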;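 further: thallium influx through GIRK channels coupled to M4 in HEK293 cells with BTC-AM dye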); settings: at 10 µM, actives lie on both sides
Chain of Muscarinic acetylcholine receptor M4 (Homo sapiens) (P08173 whole entry, looked up): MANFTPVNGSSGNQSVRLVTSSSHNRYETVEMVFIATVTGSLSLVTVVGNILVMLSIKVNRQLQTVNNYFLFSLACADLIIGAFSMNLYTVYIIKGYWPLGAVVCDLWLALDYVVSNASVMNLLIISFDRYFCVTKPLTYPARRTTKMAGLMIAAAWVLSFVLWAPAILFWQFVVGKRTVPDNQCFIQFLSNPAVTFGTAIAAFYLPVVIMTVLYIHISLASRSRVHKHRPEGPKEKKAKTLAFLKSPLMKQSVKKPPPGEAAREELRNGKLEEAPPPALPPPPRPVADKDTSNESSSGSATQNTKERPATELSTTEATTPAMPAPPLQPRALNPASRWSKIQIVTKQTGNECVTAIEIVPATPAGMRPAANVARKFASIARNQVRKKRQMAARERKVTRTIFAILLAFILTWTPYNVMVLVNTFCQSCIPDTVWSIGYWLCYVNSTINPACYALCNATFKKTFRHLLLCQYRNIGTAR
Procedure, shortened: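 Material: HEK293 cells with M4 receptor and GIRK channels; Times: cells overnight at 37 °C, BTC-AM loading 1 h, reads 2 min total; Technique: kinetic BTC-AM fluorescence sampled at 1 Hz, 10 s pre-addition baseline; Read-out basis: slope over 15–24 s of trace normalized to starting intensity; Controls: carbachol positive, DMSO negative.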

[7] = inhibitors of Sendai virus-induced IRF3 signaling, primary screen, TLR/RLR signaling modifier project, cell-based, Sendai virus stimulus, luciferase, 10K MLSCN set (AID 602276;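 active means inhibition at or above 50% at 10 µM; inactive means inhibition below 50%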;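 further: firefly luciferase from ISG56 promoter only with Renilla not read in this screen; 0% = Sendai virus plus DMSO and 100% = medium plus DMSO without virus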); settings: HEK293 RL24 IRF3 luciferase reporter, at 10 µM, stronger effect = higher value
[8] = inhibitors of poly I:C-induced TLR3 signaling, primary screen, cell-based, poly I:C stimulus, luciferase, 10K MLSCN set (AID 602277;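 active means inhibition of the reporter signal at or above 50%; inactive means inhibition below 50%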); settings: HEK293-TLR3 RL24 IRF3 luciferase reporter, at 10 µM, stronger effect = higher value

| SMILES | cell count [1] | inhibition [1] | inhibition of aggregation [2] | nuclei count [2] | inhibition [3] | nuclei count [3] | fluorescence slope [4] | NADPH fluorescence slope [5] | fluorescence slope [6] | inhibition [7] | inhibition [8] |
| --- | --- | --- | --- | --- | --- | --- | --- | --- | --- | --- | --- |
| CCOC(=O)N1CCC(Nc2c(-c3ccc(C)cc3)c(=O)c2=O)CC1 | 801 | -12.2% (inactive) | 26.1% (inactive) | 89.2% | -33.6% (inactive) | 106% | -0.471 (inactive) | -3.2e-05 (inactive) | 0.007 (inactive) | 2.25% (inactive) | 16.5% (inactive) |
| Cc1cc(C(=O)Nc2cccc(O)c2)c(C)o1 | 477 | 9.9% (inactive) | 2.6% (inactive) | 78.5% | -76.5% (inactive) | 112% | -0.566 (inactive) | -5.1e-05 (inactive) | 0.00709 (inactive) | 0.52% (inactive) | -20.8% (inactive) |
| CC(CN1CCOCC1)(NS(=O)(=O)c1ccccc1)c1ccccc1 (centres undefined) | 460 | -12% (inactive) | 10.4% (inactive) | 85.8% | 8% (inactive) | 111% | -0.576 (inactive) | -4.5e-06 (inactive) | 0.00534 (inactive) | 4.38% (inactive) | 7.26% (inactive) |
| COc1ccc(-c2cnc(SCC(=O)Nc3ccc4c(c3)OCO4)n2Cc2ccco2)cc1 | 450 | 17.8% (inactive) | -8.7% (inactive) | 105% | -1.8% (inactive) | 110% | -0.5 (inactive) | -2.5e-05 (inactive) | 0.00501 (inactive) | 2.4% (inactive) | 36.8% (inactive) |
| O=C(c1ccc(Cl)c(Cl)c1)N1CCOCC1 | 694 | -9.1% (inactive) | -0.3% (inactive) | 107% | 5.6% (inactive) | 105% | -0.568 (inactive) | -2.1e-05 (inactive) | 0.00532 (inactive) | 3.81% (inactive) | 3.54% (inactive) |
| O=C(Nc1ccc(Cl)c(Cl)c1)Nc1cc(C(=O)N2CCOCC2)ccc1N1CCCCC1 | 580 | -17.7% (inactive) | -5.4% (inactive) | 114% | -44.8% (inactive) | 114% | -0.441 (inactive) | -7.7e-06 (inactive) | 0.00555 (inactive) | 13.7% (inactive) | 13.1% (inactive) |
| CC1(C)Cc2noc(N)c2C(C)(C)N1OC(=O)c1cccs1 | 379 | 0% (inactive) | 5.5% (inactive) | 110% | -80.4% (inactive) | 129% | -0.46 (inactive) | 1.8e-05 (inactive) | 0.00603 (inactive) | 4.03% (inactive) | 12.6% (inactive) |
| FC(F)(F)C(F)(F)C(F)(F)c1nnc2ccc(N3CCOCC3)nn12 | 420 | 7.9% (inactive) | -8.6% (inactive) | 102% | -41.2% (inactive) | 111% | -0.51 (inactive) | 7.7e-05 (inactive) | 0.0046 (inactive) | -12% (inactive) | -3.61% (inactive) |
| CCOc1ccc2cc(C#N)c(SCC(=O)N3CCCC3)nc2c1 | 451 | -6.5% (inactive) | 3.1% (inactive) | 99.8% | -32% (inactive) | 109% | -0.551 (inactive) | -5.2e-05 (inactive) | 0.00682 (inactive) | -13.8% (inactive) | -15.2% (inactive) |
| C=CCOc1ccc(C2C(C(=O)c3ccco3)=C(O)C(=O)N2Cc2cccnc2)cc1 (centres undefined) | 341 | -7.7% (inactive) | -11.2% (inactive) | 107% | -61.9% (inactive) | 103% | -0.543 (inactive) | -0.000128 (inactive) | 0.00458 (inactive) | 17.4% (inactive) | 14.5% (inactive) |
| Cc1cc2c(cc(C(=O)NCc3cccnc3)n2Cc2ccc(Cl)cc2)o1 | 672 | -16.6% (inactive) | -46.1% (inactive) | 127% | -91.9% (inactive) | 99.8% | -0.49 (inactive) | -2.7e-06 (inactive) | 0.00518 (inactive) | 12.1% (inactive) | 14.8% (inactive) |
| Cc1ccc(S(=O)(=O)N2CCCC2C(=O)OCc2ccco2)cc1 (centres undefined) | 411 | -8.4% (inactive) | -7.8% (inactive) | 99% | -0.1% (inactive) | 102% | -0.499 (inactive) | -4e-05 (inactive) | 0.005 (inactive) | -9.42% (inactive) | -8.59% (inactive) |
| Cc1ccc(NCc2nnc(SCC(=O)NCc3ccco3)n2CC2CCCO2)cc1Cl (centres undefined) | 331 | -11.8% (inactive) | 13.3% (inactive) | 80.1% | 4.6% (inactive) | 106% | -0.505 (inactive) | 2.3e-05 (inactive) | 0.00472 (inactive) | -1.38% (inactive) | -3.61% (inactive) |
| Cc1ccc(NC(=O)c2ccc(NS(=O)(=O)c3c(C)noc3C)cc2)cc1C | 319 | -15.8% (inactive) | -9.9% (inactive) | 94.1% | -49.9% (inactive) | 110% | -0.48 (inactive) | -0.000226 (inactive) | 0.00475 (inactive) | 6.15% (inactive) | 9.64% (inactive) |
